From ChEMBL document CHEMBL4406794, “N-(7-Cyano-6-(4-fluoro-3-(2-(3-(trifluoromethyl)phenyl)acetamido)phenoxy)benzo[d]thiazol-2-yl)cyclopropanecarboxamide (TAK-632) Analogues as Novel Necroptosis Inhibitors by Targeting Receptor-Interacting Protein Kinase 3 (RIPK3): Synthesis, Structure-Activity Relationships, and in Vivo Efficacy” (J Med Chem, 2019) come the findings set out here.

Data set [1] has as its target RAF proto-oncogene serine/threonine-protein kinase (Homo sapiens) (UniProt P04049). Nature of the data set: Inhibition of wild-type human partial length RAF1 (I330 to T640 residues) expressed in bacterial expression system assessed as enzyme remaining activity at 1000 nM by Kinomescan method relative to control.
Data set [2] in a line: Toxicity in Sprague-Dawley rat at 1 mg/kg, iv or 5 mg/kg, po. The data set is classed as organism-based. The settings on record: in vivo.
For data set [3], the system named is Epidermal growth factor receptor (Homo sapiens), P00533 [L858R]. Nature of the data set: Inhibition of wild-type human partial length EGFR L858R mutant (R669 to V1011 residues) expressed in bacterial expression system assessed as enzyme remaining activity at 1000 nM by Kinomescan method relative to control. The method, boiled down:
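KINOMEscan binding competition. […] Incubation was 1 h at room temperature with shaking, then bead wash and elution with 0.5 μM nonbiotinylated ligand for 30 min. Eluted kinase was quantified by qPCR. Compound was diluted from 40× DMSO stocks to 1000 nM final.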

The species entered for the next data set is Homo sapiens. The data set is described as follows: Selectivity ratio of Kd for human partial length RIPK1 (M1 to K305 residues) expressed in bacterial expression system to Kd for wild-type human partial length RIPK3 (M1 to Q307 residues) expressed in bacterial expression system.
The target in data set [4] is Serine/threonine-protein kinase B-raf (Homo sapiens) (UniProt P15056). Nature of the data set: Inhibition of wild-type human partial length BRAF (S429 to E741 residues) expressed in mammalian expression system assessed as enzyme remaining activity at 1000 nM by Kinomescan method relative to control.
The subject of data set [5] is HT-29. The data set is described as follows: Effect on TNFalpha/cycloheximide-induced apoptosis in human HT-29 cells at 3 uM treated prior to TNFalpha/cycloheximide stimulation and measured after 20 hrs by cell-Titer Glo luminescent cell viability assay. Type of data set: cell-based. The settings on record: ht-29, 20 h. The procedure, abridged: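 HT-29 cells pretreated with compound at 3 μM or DMSO, then given TNF-α 20 ng/mL with either cycloheximide 5 μg/mL (TC) or Smac mimetic 10 nM (TS) for 20 h. Viability read by CellTiter-Glo luminescence.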

Data set [6] addresses Mitogen-activated protein kinase 8 (Homo sapiens) (UniProt P45983). Nature of the data set: Inhibition of wild-type human full length JNK1 (M1 to Q384 residues) expressed in mammalian expression system assessed as enzyme remaining activity at 1000 nM by Kinomescan method relative to control.
Data set [7] deals with Dual specificity mitogen-activated protein kinase kinase 2 (Homo sapiens) (UniProt P36507). The data set is described as follows: Inhibition of wild-type human full length MEK2 (M1 to V400 residues) expressed in mammalian expression system assessed as enzyme remaining activity at 1000 nM by Kinomescan method relative to control.
Data set [8] has as its system HT-29. The data set is described as follows: Effect on TNFalpha/smac mimetic-induced apoptosis in human HT-29 cells at 3 uM treated prior to TNFalpha/smac mimetic stimulation and measured after 20 hrs by cell-Titer Glo luminescent cell viability assay. The settings on record: ht-29, 20 h.
A short description of data set [9]: Half-life in Sprague-Dawley rat at 5 mg/kg, po by LC-tandem mass spectrometry analysis. Type of data set: ADME, organism-based. The following applies: in vivo. The procedure, abridged:
(§1)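 Male Sprague-Dawley rats dosed once i.v. at 1 mg/kg or intragastrically at 5 mg/kg. Compound dissolved in 5% DMSO, 10% Tween 80, 75% physiological saline at 0.2 and 1 mg/mL. Blood taken at several time points, plasma spun at 4 °C, stored at -80 °C, assayed by LC/MS/MS. Parameters from individual animals by noncompartmental analysis.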

The target of data set [10] is Cyclin-dependent kinase 3 (Homo sapiens) (UniProt Q00526). Nature of the data set: Inhibition of wild-type human full length CDK3 (M1 to H305 residues) expressed in bacterial expression system assessed as enzyme remaining activity at 1000 nM by Kinomescan method relative to control.
A short description of data set [11]: Cmax in Sprague-Dawley rat at 5 mg/kg, po by LC-tandem mass spectrometry analysis. The following applies: in vivo. Type of data set: ADME, organism-based. Details: dose 5 mg/kg, route oral. The procedure, abridged:
as §1

The subject of the next data set is Mus musculus. The data set is described as follows: Protection against TNFalpha/Z-VAD-fmk-induced C57BL/6J mouse model of systemic inflammatory response syndrome assessed as increase in mouse survial at 5 to 50 mg/kg, po administered via gavage 2 hrs prior to Z-VAD-fmk addition for 15 mins followed by TNFalpha stimulation for 1 hr and subsequent Z-VAD-fmk addition meaured up to 50 hrs post TNFalpha stimulation. Type of data set: functional, organism-based. The method, boiled down: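 Female C57BL/6 mice, fasted overnight, n=10 per group. Compound given by oral gavage at 5, 25 or 50 mg/kg 2 h before TNF. z-VAD-fmk 180 µg i.p., then 15 min later mTNF-α 400 µg/kg i.v. in endotoxin-free PBS, then a further 70 µg z-VAD-fmk i.p. 1 h later. Body temperature and survival followed, compared with vehicle by one-way ANOVA.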

Data set [12] addresses Mixed lineage kinase domain-like protein (Homo sapiens) (UniProt Q8NB16). The data set is described as follows: Inhibition of MLKL phosphorylation in TNFalpha/smac mimetic/Z-VAD-fmk stimulated human HT-29 cells at 1 uM treated prior to TNFalpha/smac mimetic/Z-VAD-fmk stimulation and measured after 2 to 4 hrs by SDS-PAGE based immunoblot assay. The data set is classed as cell-based.

The nature of data set [13]: Tmax in Sprague-Dawley rat at 1 mg/kg, iv by LC-tandem mass spectrometry analysis. The data set is classed as ADME, organism-based. The following applies: in vivo. The procedure, abridged: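 Male Sprague-Dawley rats received compound iv (1 mg/kg) or intragastrically (5 mg/kg). The vehicle was 5% DMSO, 10% Tween 80 and 75% saline, at 0.2 or 1 mg/mL. Blood was sampled at several time points and centrifuged at 4 °C. Plasma was stored at -80 °C and analysed by LC/MS/MS. Parameters were derived by noncompartmental analysis of individual animal data.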

Data set [14] has as its target Cyclin-dependent kinase 7 (Homo sapiens) (UniProt P50613). Nature of the data set: Inhibition of wild-type human full length CDK7 (M1 to L344 residues) expressed in mammalian expression system assessed as enzyme remaining activity at 1000 nM by Kinomescan method relative to control.
A further data set has as its system L929. Nature of the data set: Cytoprotection against TNFalpha/Z-VAD-fmk-induced necroptosis in mouse L929 cells at 0.01 to 1 uM treated prior to TNFalpha/Z-VAD-fmk stimulation and measured after 4 hrs by cell-Titer Glo luminescent cell viability assay. Type of data set: functional, cell-based. The procedure, abridged: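 Mouse L929 cells (DMEM, 10% FBS) pretreated with compound at the indicated concentrations, then given mouse TNF-α 20 ng/mL and z-VAD-fmk 20 μM for 4 h. Viability read by CellTiter-Glo luminescence.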

Data set [15] concerns the target Hepatocyte growth factor receptor (Homo sapiens) (UniProt P08581). Nature of the data set: Inhibition of wild-type human partial length MET (D1010 to S1367 residues) expressed in bacterial expression system assessed as enzyme remaining activity at 1000 nM by Kinomescan method relative to control.
Data set [16] in a line: AUC (0 to infinity) in Sprague-Dawley rat at 1 mg/kg, iv by LC-tandem mass spectrometry analysis. Type of data set: ADME, organism-based. Details: dose 1 mg/kg, time infinity, route intravenous. The following applies: in vivo. The procedure, abridged: as §1
Data set [17] concerns the target Inhibitor of nuclear factor kappa-B kinase subunit beta (Homo sapiens) (UniProt O14920). The data set is described as follows: Inhibition of wild-type human full length IKK-beta (M1 to S756 residues) expressed in mammalian expression system assessed as enzyme remaining activity at 1000 nM by Kinomescan method relative to control.

Active and inactive are the calls of the source. The rule behind the calls is not given here.

Sequence of Cyclin-dependent kinase 7 (Homo sapiens) (P50613 whole entry, the tested form may be a part): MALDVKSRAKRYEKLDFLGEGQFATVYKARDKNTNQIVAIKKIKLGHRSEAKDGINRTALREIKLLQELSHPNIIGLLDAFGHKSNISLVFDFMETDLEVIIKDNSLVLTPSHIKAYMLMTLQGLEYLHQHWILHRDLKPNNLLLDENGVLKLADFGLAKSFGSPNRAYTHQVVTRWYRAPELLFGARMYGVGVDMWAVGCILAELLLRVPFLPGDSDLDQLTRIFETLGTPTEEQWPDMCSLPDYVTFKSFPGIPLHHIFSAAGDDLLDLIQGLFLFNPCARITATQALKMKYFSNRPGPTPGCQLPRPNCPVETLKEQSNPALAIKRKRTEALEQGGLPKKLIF
Sequence of Cyclin-dependent kinase 3 (Homo sapiens) (Q00526 whole entry, looked up, the tested form may be a part): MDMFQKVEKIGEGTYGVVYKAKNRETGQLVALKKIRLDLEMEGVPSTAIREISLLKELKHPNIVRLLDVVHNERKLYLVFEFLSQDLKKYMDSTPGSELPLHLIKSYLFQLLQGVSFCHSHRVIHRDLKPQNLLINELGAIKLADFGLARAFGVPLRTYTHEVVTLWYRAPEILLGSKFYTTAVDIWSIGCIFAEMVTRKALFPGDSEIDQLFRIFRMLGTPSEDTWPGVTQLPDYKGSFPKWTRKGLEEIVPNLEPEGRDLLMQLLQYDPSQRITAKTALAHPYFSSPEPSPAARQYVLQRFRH
Sequence of Hepatocyte growth factor receptor (Homo sapiens) (P08581 whole entry, the tested form may be a part): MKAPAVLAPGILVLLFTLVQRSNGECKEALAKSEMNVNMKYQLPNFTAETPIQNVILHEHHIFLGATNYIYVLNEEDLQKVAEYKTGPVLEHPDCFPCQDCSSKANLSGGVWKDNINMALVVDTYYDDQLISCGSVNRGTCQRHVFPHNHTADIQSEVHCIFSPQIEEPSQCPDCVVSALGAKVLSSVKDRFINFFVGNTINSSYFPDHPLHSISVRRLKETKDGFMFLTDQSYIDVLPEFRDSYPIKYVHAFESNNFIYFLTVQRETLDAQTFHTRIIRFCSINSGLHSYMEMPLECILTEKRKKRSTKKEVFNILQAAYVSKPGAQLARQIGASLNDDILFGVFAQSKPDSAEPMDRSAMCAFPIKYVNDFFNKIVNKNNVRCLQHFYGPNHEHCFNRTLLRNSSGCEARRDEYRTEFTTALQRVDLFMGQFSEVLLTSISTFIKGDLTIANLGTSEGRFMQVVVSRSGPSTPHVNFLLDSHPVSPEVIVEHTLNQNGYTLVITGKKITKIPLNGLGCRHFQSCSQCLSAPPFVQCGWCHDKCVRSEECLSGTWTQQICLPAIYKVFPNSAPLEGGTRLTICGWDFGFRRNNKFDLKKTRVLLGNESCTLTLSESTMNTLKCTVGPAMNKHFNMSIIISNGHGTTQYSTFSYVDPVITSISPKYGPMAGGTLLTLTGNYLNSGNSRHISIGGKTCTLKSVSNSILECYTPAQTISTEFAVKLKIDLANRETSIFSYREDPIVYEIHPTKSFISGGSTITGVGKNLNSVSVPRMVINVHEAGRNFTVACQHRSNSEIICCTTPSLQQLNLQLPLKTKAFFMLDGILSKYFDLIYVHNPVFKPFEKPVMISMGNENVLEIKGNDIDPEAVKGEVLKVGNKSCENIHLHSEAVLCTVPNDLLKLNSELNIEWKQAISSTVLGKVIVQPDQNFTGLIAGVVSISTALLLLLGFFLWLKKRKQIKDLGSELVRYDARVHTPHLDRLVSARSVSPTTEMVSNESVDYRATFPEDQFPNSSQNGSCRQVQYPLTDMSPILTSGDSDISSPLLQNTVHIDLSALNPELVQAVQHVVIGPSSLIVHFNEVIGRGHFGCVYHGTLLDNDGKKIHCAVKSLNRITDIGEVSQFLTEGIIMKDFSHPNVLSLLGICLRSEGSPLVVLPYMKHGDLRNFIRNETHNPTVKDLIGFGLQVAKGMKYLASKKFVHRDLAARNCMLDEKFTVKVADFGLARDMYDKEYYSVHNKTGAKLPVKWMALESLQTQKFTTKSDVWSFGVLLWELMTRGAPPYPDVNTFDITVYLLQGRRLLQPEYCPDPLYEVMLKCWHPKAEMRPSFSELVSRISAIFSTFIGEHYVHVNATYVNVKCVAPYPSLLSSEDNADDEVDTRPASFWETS
Sequence of Mixed lineage kinase domain-like protein (Homo sapiens) (Q8NB16 whole entry, the tested form may be a part): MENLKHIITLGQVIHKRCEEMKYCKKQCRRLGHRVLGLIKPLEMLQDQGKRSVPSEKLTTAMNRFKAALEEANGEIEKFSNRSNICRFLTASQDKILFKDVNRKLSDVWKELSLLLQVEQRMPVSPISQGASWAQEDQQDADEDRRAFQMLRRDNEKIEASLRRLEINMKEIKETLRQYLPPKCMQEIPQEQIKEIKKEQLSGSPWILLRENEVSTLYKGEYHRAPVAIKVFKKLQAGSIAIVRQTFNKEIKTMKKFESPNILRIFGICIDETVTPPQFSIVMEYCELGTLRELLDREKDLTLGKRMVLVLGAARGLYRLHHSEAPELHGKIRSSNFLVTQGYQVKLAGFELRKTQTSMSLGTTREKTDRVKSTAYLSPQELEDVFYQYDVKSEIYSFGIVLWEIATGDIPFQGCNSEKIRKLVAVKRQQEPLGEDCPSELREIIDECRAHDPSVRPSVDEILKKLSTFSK
Sequence of Mitogen-activated protein kinase 8 (Homo sapiens) (P45983 whole entry, the tested form may be a part): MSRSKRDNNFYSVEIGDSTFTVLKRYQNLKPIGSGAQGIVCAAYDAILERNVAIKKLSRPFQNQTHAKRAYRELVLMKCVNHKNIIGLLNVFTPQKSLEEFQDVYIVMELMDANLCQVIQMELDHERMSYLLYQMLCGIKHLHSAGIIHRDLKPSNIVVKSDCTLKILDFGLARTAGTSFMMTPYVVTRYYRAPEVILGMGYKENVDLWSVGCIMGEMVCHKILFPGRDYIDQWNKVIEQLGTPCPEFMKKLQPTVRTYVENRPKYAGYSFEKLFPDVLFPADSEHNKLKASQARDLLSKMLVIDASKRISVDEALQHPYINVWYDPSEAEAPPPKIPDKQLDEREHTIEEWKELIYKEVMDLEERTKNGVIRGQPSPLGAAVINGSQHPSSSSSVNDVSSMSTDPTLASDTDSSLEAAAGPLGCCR
Sequence of Dual specificity mitogen-activated protein kinase kinase 2 (Homo sapiens) (P36507 whole entry, the tested form may be a part): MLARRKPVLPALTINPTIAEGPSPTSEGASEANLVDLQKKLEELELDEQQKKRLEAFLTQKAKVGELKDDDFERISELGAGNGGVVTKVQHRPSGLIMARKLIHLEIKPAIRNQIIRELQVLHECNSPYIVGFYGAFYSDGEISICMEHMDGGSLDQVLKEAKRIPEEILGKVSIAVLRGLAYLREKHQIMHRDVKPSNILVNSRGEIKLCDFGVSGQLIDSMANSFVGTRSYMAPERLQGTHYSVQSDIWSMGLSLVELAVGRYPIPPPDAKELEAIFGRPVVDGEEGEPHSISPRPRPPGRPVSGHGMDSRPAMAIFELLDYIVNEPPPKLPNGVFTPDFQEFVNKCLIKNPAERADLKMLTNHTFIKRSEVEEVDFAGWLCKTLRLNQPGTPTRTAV
Sequence of Inhibitor of nuclear factor kappa-B kinase subunit beta (Homo sapiens) (O14920 whole entry, the tested form may be a part): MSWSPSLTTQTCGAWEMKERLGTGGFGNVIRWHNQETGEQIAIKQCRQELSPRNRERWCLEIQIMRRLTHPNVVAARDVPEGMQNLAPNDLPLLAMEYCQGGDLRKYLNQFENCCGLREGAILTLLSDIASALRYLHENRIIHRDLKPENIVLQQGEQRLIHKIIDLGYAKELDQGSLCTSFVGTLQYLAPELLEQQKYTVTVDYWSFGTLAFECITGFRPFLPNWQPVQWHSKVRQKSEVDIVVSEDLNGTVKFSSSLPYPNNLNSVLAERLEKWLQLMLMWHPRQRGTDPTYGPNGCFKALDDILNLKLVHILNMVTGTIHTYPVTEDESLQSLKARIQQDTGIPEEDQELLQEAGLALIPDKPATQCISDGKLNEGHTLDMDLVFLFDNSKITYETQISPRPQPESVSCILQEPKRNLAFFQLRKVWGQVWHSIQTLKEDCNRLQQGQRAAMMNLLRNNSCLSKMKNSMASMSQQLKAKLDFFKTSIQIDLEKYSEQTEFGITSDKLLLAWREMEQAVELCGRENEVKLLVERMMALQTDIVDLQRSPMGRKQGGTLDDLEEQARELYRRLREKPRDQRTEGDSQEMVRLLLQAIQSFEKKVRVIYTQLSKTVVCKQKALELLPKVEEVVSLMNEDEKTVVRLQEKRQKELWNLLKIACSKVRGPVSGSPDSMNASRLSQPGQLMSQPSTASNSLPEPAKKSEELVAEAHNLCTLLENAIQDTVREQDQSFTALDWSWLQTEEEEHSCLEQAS
Sequence of RAF proto-oncogene serine/threonine-protein kinase (Homo sapiens) (P04049 whole entry, the tested form may be a part): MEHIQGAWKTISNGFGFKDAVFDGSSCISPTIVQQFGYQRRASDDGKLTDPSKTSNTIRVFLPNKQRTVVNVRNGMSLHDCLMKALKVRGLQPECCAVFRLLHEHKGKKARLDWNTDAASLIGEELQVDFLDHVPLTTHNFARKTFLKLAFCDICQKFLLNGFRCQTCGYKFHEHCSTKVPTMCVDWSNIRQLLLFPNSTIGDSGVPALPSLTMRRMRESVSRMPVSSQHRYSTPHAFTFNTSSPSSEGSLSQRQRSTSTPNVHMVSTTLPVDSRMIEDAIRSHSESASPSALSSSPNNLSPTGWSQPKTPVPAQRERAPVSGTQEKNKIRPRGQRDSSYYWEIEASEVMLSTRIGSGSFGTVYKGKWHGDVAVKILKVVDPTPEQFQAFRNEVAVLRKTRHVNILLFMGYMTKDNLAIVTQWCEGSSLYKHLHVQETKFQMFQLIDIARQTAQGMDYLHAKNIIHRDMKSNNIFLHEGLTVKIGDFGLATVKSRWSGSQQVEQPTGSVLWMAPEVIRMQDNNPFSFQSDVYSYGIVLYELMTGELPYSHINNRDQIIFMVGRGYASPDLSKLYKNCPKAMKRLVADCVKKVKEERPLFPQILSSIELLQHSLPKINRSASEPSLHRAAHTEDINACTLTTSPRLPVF

As to `O=C(Nc1cccc(Br)c1)Nc1cc(Oc2ccc3nc(NC(=O)C4CC4)sc3c2)ccc1F`, the Activity is 13% in data set [1]; “Non-Toxic” in data set [2]; 61% in data set [3]; 3.6% in data set [4]; “Non-Toxic” in the data set on HT-29 [5]; 79% in data set [6]. The Activity in data set [7] was 83%; in the data set on HT-29 [8], “Non-Toxic”; in [10], 96%; in data set [14] it was 81%; in data set [15], 14%; in data set [17], 97%. For the same molecule, the Ratio in the data set filed under Homo sapiens was more than 61.7. This molecule also gave a half-life in data set [9] of 15.2 h. This molecule also had a Cmax in data set [11] of 345 ng/mL. For the same molecule, the outcome in the data set on Mus musculus and in the data set on L929 was Active. In data set [12], the inhibition entry is “Active”. The time to peak (Tmax) in [13] turned out to be 4.98 min. The AUC(0-inf) in [16] stood at 6500 ng·h/mL.

For orientation: half-life means the time in which the quantity being followed falls by half. A high value points to slow decline. Usually Cmax stands for the maximum level reached in the sampled fluid or tissue. Usually Tmax stands for the time at which the peak concentration occurs. As a reminder, the AUC(0-inf) is total exposure, with the tail of the curve extrapolated. Read a low AUC(0-inf) as less exposure.
